Assay outcomes from PubChem.
CHRM5 PAM: positive allosteric modulators of human muscarinic M5 receptor; P08912; CHO-K1 hM5, Fluo-8 calcium, ACh EC20 PAM; 0% = ACh EC20, 100% = ACh EC100; activation, % at 3 µM; 0.3% of 360,000 active; AID 624038;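 active = activation above the run cutoff, the mean activation of all test compounds plus 3 SD, cut at about 18% in these data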
Target sequence (P08912 whole entry, looked up): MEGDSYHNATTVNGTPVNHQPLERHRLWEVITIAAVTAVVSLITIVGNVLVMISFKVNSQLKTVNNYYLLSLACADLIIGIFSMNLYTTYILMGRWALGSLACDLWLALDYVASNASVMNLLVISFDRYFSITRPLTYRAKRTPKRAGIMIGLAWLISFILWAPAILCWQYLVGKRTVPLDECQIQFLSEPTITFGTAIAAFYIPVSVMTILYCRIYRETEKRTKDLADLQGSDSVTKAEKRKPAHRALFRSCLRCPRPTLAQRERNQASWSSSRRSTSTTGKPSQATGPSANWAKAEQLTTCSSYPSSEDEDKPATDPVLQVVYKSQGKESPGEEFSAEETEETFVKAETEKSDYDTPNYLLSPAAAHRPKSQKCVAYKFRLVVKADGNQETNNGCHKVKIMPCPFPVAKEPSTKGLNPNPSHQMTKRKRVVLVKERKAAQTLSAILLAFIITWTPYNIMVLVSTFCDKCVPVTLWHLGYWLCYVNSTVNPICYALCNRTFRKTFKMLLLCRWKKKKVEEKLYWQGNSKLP
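Test system: CHO-K1 hM5 cells / Doses: single-point, 3 µM nominal / Times: Post-acetylcholine fluorescence recording 140 s / Technique: Fluo-8 calcium fluorescence / Measure: Max/basal fluorescence ratio as % of EC20–EC100 ACh window / Benchmarks: low control EC20 acetylcholine (0%), high control EC100 acetylcholine (100%) / Replicates: one well per compound, no replicates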
CHRM4 agonist: agonists of human muscarinic M4 receptor (CHRM4); P08173; CHO-K1 hM4/Gqi5, Fluo-8 calcium fluorescence; vehicle 0%, full acetylcholine response 100%; activation, % at 3 µM; 0.14% of 360,000 active; AID 624127;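 active = activation above the run mean over all test wells plus 3 SD, cut at about 32% in these data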;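 note: peak over basal fluorescence ratio per well then scaled between controls; 0% = DMSO wells and 100% = acetylcholine at EC100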
CHRM5 antagonist: antagonists of human muscarinic M5 receptor (CHRM5) | P08912 | CHO-hM5 cells, Fluo-8 calcium fluorescence, ACh EC80 | inhibition, % at 3 µM | 0.59% of 360,000 active;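 active = inhibition above a per-plate cutoff, the mean of that plate's test compounds plus 3 SD, cut at about 27% in these data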;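 note: 0% = acetylcholine EC80 with DMSO and 100% = DMSO without agonist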
M4 PAM: CHRM4 positive allosteric modulation | P08173 | CHO-K1 hM4/Gqi5, Fluo-8 calcium fluorescence, ACh EC20; 0% = ACh EC20, 100% = maximal ACh | activation, % at 3 µM | 0.4% of 360,000 active | AID 624126;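 active = activation above its plate's cutoff, the mean activation of sample wells plus 3 SD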
M5 ag: CHRM5 agonism in calcium assay; P08912; CHO-K1 hM5 cells, Fluo-8 calcium fluorescence; 0% DMSO wells, 100% maximal acetylcholine response; activation, % at 3 µM; 0.19% of 360,000 active;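 active = activation above the run's mean over test compounds plus 3 SD, cut at about 23% in these data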;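 note: signal is peak over basal fluorescence ratio across the kinetic read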
CHRM4 antagonist: CHRM4 antagonism in calcium assay; P08173; CHO-hM4 cells, ACh EC80, Fluo-8 calcium fluorescence; inhibition, % at 3 µM; 0.73% of 360,000 active; AID 624125;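 active = inhibition above its plate's cutoff, the mean inhibition of sample wells plus 3 SD, cut at about 27% in these data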;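 note: 0% = acetylcholine EC80 with DMSO and 100% = DMSO without agonist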
Numbers without * were called inactive. Shown are actives, neighbours in structure and some others; about 1.8% of the full set was active somewhere.

C[C@@]12C(=O)Nc3ccc(F)cc3C(=O)N1[C@H]1c3ccccc3OC[C@@H]1[C@@H]2c1ccccc1 was read as CHRM5 PAM -39, CHRM4 agonist 0, CHRM5 antagonist 57*, M4 PAM -15, M5 ag -10 and CHRM4 antagonist 89*.
`Cc1cccc(OCc2n(CC(=O)OC3CC(C)CCC3C(C)C)c3ccccc3[n+]2C)c1` (stereo unspecified) gave CHRM5 PAM -20, CHRM4 agonist 3, CHRM5 antagonist 40*, M4 PAM -17, M5 ag -9 and CHRM4 antagonist 39*.
Screening O=C(Nc1cc([N+](=O)[O-])ccc1F)C1CCN(S(=O)(=O)c2cccs2)CC1 returned CHRM5 PAM -10, CHRM4 agonist 5, CHRM5 antagonist 22, M4 PAM 3, M5 ag 2 and CHRM4 antagonist -2.
Screening COc1ccc(NC(=O)CS(=O)CC(=O)Nc2ccc(OC)c(OC)c2)cc1 (stereo unspecified) returned CHRM5 PAM 13, CHRM4 agonist 1, CHRM5 antagonist -7, M4 PAM 30*, M5 ag -3 and CHRM4 antagonist -4.
O=c1oc2ccccc2c2c1cnc1ccccc12 was read as CHRM5 PAM -1, CHRM4 agonist 2, CHRM5 antagonist -3, M4 PAM 4, M5 ag 0 and CHRM4 antagonist -12.
Cc1ccc(/C=C/C(=O)c2cc(Br)ccc2OC(=O)c2ccco2)cc1 was read as CHRM5 PAM 21*, CHRM4 agonist 0, CHRM5 antagonist -6, M4 PAM 7, M5 ag -3 and CHRM4 antagonist -8.
`COc1ccc2c3c(cccc13)C(=O)CC2` gave CHRM5 PAM -10, CHRM4 agonist 78*, CHRM5 antagonist 29*, M4 PAM -22, M5 ag 34* and CHRM4 antagonist 26.
O=C1c2ccccc2CCc2ccccc21 was read as CHRM5 PAM 2, CHRM4 agonist -1, CHRM5 antagonist 8, M4 PAM 6, M5 ag -3 and CHRM4 antagonist -6.
Oc1ccccc1/C=N/N1CCCCC1 was read as CHRM5 PAM -8, CHRM4 agonist 0, CHRM5 antagonist 30*, M4 PAM -3, M5 ag 5 and CHRM4 antagonist 0.
Screening Cc1ccc(C(=O)N2CCN(c3ccc([N+](=O)[O-])c(NCc4ccco4)c3)CC2)cc1 returned CHRM5 PAM -1, CHRM4 agonist -2, CHRM5 antagonist -10, M4 PAM 31*, M5 ag -11 and CHRM4 antagonist -17.
Screening COCCNS(=O)(=O)c1ccc(C)c(C)c1C returned CHRM5 PAM -5, CHRM4 agonist 0, CHRM5 antagonist -2, M4 PAM 0, M5 ag -3 and CHRM4 antagonist 7.
`CC(C)CC(=O)Nc1cccc(C(=O)Nc2ccccc2C(=O)O)c1` gave CHRM5 PAM 7, CHRM4 agonist -2, CHRM5 antagonist -5, M4 PAM 30*, M5 ag 0 and CHRM4 antagonist -22.
`NC(=O)c1ccsc1NC(=O)COC(=O)Cc1cccc2ccccc12` gave CHRM5 PAM -21, CHRM4 agonist 22, CHRM5 antagonist 55*, M4 PAM -14, M5 ag 8 and CHRM4 antagonist 61*.
Screening O=C(COC(=O)C1COc2ccccc2O1)Nc1cccc(Cl)c1 (stereo unspecified) returned CHRM5 PAM -7, CHRM4 agonist 1, CHRM5 antagonist 18, M4 PAM 0, M5 ag -1 and CHRM4 antagonist 6.
For CCOC(=O)N1C=CC(C)=C[C@@H]2[C@@H](N3C(=O)c4ccccc4C3=O)C(=O)N21 the results were CHRM5 PAM 1, CHRM4 agonist 2, CHRM5 antagonist 5, M4 PAM 0, M5 ag 1 and CHRM4 antagonist 6.
COC(=O)c1c(NC(=O)CN2C(=O)C(=O)N(CC(C)C)C2=O)sc(C)c1C was read as CHRM5 PAM 4, CHRM4 agonist 1, CHRM5 antagonist 4, M4 PAM 16, M5 ag -4 and CHRM4 antagonist -2.
N#CC1C(=O)c2ccccc2C1c1ccccc1 (stereo unspecified) was read as CHRM5 PAM -39, CHRM4 agonist 5, CHRM5 antagonist 29*, M4 PAM -10, M5 ag -8 and CHRM4 antagonist 59*.
For COc1ccc(C(=O)NC[C@H]2O[C@@H](n3cnc4c(N)ncnc43)[C@H](O)[C@@H]2O)cc1OC the results were CHRM5 PAM 3, CHRM4 agonist 1, CHRM5 antagonist -4, M4 PAM 5, M5 ag 2 and CHRM4 antagonist -6.
For COc1ccc(OCCNC(=O)C2(C)CCN2Cc2ccc3ccccc3c2)cc1 (stereo unspecified) the results were CHRM5 PAM -19, CHRM4 agonist 10, CHRM5 antagonist 14, M4 PAM -13, M5 ag 0 and CHRM4 antagonist 29*.
CC1Cc2ccccc2N1S(=O)(=O)c1cnc[nH]1 (stereo unspecified) was read as CHRM5 PAM 43*, CHRM4 agonist 1, CHRM5 antagonist -4, M4 PAM 7, M5 ag 5 and CHRM4 antagonist -2.
`COc1cc2cc(C(c3nnnn3C3CCCC3)N3CCCCC3)c(=O)[nH]c2cc1OC` (stereo unspecified) gave CHRM5 PAM -12, CHRM4 agonist 2, CHRM5 antagonist 34*, M4 PAM 12, M5 ag -2 and CHRM4 antagonist 5.
For CC1CCc2sc3c(c2C1)c(=O)n(CC(=O)O)c(=O)n3Cc1ccc(Cl)cc1 (stereo unspecified) the results were CHRM5 PAM -3, CHRM4 agonist 0, CHRM5 antagonist 4, M4 PAM -1, M5 ag -2 and CHRM4 antagonist 0.
O=C(c1cc(-c2cccnc2)nc2ccccc12)N1CCN(S(=O)(=O)c2cccs2)CC1 was read as CHRM5 PAM -23, CHRM4 agonist 19, CHRM5 antagonist 6, M4 PAM -5, M5 ag -1 and CHRM4 antagonist -21.
CCOC(=O)c1nc(Nc2cc(C)cc(C)c2)c2ccccc2n1 was read as CHRM5 PAM -7, CHRM4 agonist 5, CHRM5 antagonist 4, M4 PAM -4, M5 ag -1 and CHRM4 antagonist 2.
`COC(=O)Cn1c(O)c(N=NC(=O)CNC(=O)c2ccc3c(c2)OCCO3)c2ccccc21` gave CHRM5 PAM 11, CHRM4 agonist 3, CHRM5 antagonist -1, M4 PAM 2, M5 ag -9 and CHRM4 antagonist -1.
